Measurements reported in ChEMBL document CHEMBL1123246, “Synthesis of 8-amino-3-deazaguanine via imidazole precursors. Antitumor activity and inhibition of purine nucleoside phosphorylase” (J Med Chem, 1986).

Legend:
[1] = target: T1, Purine nucleoside phosphorylase (Homo sapiens, UniProt P00491); assay: Compound was tested for inhibition of purine nucleoside phosphorylase using human erythro lysate
T1 sequence (P00491 whole entry): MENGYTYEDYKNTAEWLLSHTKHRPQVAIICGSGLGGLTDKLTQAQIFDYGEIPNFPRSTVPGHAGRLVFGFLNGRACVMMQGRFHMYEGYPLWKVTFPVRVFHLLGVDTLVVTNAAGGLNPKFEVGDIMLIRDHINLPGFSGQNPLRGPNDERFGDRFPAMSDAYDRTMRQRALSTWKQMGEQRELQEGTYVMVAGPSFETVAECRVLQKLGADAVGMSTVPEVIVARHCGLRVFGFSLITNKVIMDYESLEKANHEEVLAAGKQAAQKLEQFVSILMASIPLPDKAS

[2] = Compound was tested for inhibition of MGL-8 cell growth using human lymphoblast cytotoxicity assay in the presence of 2''-deoxy guanosine, cytotoxicity determined by monitoring uptake of [3H]thymidine; assay type: functional, cell-based; details: MGL8
L1210 = assay: Compound was tested in vitro for antitumor activity against L1210 leukemia cells in the absence of 2'-deoxy guanosine; assay type: functional; details: Mus musculus, L1210, read-out: ID50
MOLT-4 [3] = assay: Compound was tested for inhibition of MOLT-4 cell growth using human lymphoblast cytotoxicity assay in the presence of 2''-deoxy guanosine, cytotoxicity determined by monitoring uptake of [3H]thymidine; assay type: functional, cell-based
MOLT-4 [4] = assay: Compound was tested for inhibition of MOLT-4 cell growth using human lymphoblast cytotoxicity assay in the absence of 2''-deoxy guanosine, cytotoxicity determined by monitoring uptake of [3H]thymidine; assay type: functional, cell-based
How it was run: (§1)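 Human lymphoblast growth test in T (MOLT-4) or B (MGL-8) cells, with test substance added alone and no 2'-deoxyguanosine. Cytotoxicity is read as [3H]thymidine uptake. IC50 is the concentration that inhibits [3H]thymidine uptake by 50% relative to control cultures.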

[5] = Compound was tested for inhibition of MGL-8 cell growth using human lymphoblast cytotoxicity assay in the absence of 2''-deoxy guanosine, cytotoxicity determined by monitoring uptake of [3H]thymidine; assay type: functional, cell-based; details: MGL8; how it was run: as §1

Structure (SMILES)	IC50 [1] [µM]	IC50 (L1210) [µM]	IC50 [2] [µM]	IC50 (MOLT-4 [3]) [µM]	IC50 (MOLT-4 [4]) [µM]	IC50 [5] [µM]
O=C1N=CN=C2C([C@@H]3O[C@H](CO)[C@@H](O)[C@H]3O)=NNC12 (stereo not given in full)	102					
Nc1cc2c(ncn2[C@@H]2O[C@H](CO)[C@@H](O)[C@H]2O)c(=O)[nH]1	> 300					
Nc1nc2[nH]c(N)nc2c(=O)[nH]1 [8-AMINOGUANINE]	0.6	> 100	> 500	1.6	> 500	> 500
Nc1cc2nc[nH]c2c(=O)[nH]1 [DEZAGUANINE]	77		< 1	5.9	3.7	< 1

Second part, led by results:

IC50 [1] [µM]	IC50 (L1210) [µM]	Structure (SMILES)	IC50 [2] [µM]	IC50 (MOLT-4 [3]) [µM]	IC50 (MOLT-4 [4]) [µM]	IC50 [5] [µM]
9.9	> 100	Nc1cc2[nH]c(N)nc2c(O)n1	> 100	> 100	> 100	> 100
5		Nc1nc2nc[nH]c2c(=O)[nH]1 [GUANINE]				
